Results published in ChEMBL document CHEMBL1781932 (J Med Chem, 2011).
Converted amounts (≈) assume the structure as drawn.

Assays:
Type in all cases: functional
Klebsiella pneumoniae [1] = assay: Antimicrobial activity against tetracycline-susceptible Klebsiella pneumoniae isolate 109 by CLSI dilution method
How it was run: (§1)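 Broth microdilution per CLSI in fresh cation-adjusted Mueller Hinton broth, kept at 4 °C before testing, with defibrinated horse blood added as appropriate. Strains were from ATCC. MIC in µg/mL. Runs were accepted when comparator antibiotics against ATCC quality-control strains fell within recommended ranges.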

Escherichia coli [2] = assay: Antimicrobial activity against tetracycline-susceptible Escherichia coli isolate 107 by CLSI dilution method; how it was run: as §1
Acinetobacter baumannii = assay: Antimicrobial activity against tetracycline-susceptible Acinetobacter baumannii isolate 110 by CLSI dilution method; how it was run: as §1
Enterobacter cloacae = assay: Antimicrobial activity against tetracycline-susceptible Enterobacter cloacae isolate 108 by CLSI dilution method; how it was run: as §1
Staphylococcus aureus [3] = assay: Antimicrobial activity against methicillin-, tetracycline-resistant Staphylococcus aureus isolate 161 harboring tetM gene by CLSI dilution method
Klebsiella pneumoniae [4] = assay: Antimicrobial activity against tetracycline-resistant Klebsiella pneumoniae isolate 153 harboring tetA gene by CLSI dilution method
Staphylococcus aureus [5] = assay: Antimicrobial activity against tetracycline-resistant Staphylococcus aureus isolate 158 harboring tetK gene by CLSI dilution method
Enterococcus faecalis [6] = assay: Antimicrobial activity against tetracycline-resistant Enterococcus faecalis isolate 159 harboring […] gene by CLSI dilution method
Streptococcus pneumoniae [7] = assay: Antimicrobial activity against tetracycline-resistant Streptococcus pneumoniae isolate 160 harboring tetM gene by CLSI dilution method
Staphylococcus aureus [8] = assay: Antimicrobial activity against tetracycline-susceptible Staphylococcus aureus isolate 101 by CLSI dilution method
Enterococcus faecalis [9] = assay: Antimicrobial activity against tetracycline-susceptible Enterococcus faecalis isolate 103 by CLSI dilution method; how it was run: as §1
Streptococcus pneumoniae [10] = assay: Antimicrobial activity against tetracycline-susceptible Streptococcus pneumoniae isolate 106 by CLSI dilution method; how it was run: as §1
Pseudomonas aeruginosa = assay: Antimicrobial activity against tetracycline-susceptible Pseudomonas aeruginosa isolate 111 by CLSI dilution method; how it was run: as §1
Escherichia coli [11] = assay: Antimicrobial activity against tetracycline-resistant Escherichia coli isolate 155 harboring tetA gene by CLSI dilution method

Row | Structure (SMILES) | MIC (Klebsiella pneumoniae [1]) | MIC (Escherichia coli [2]) | MIC (Acinetobacter baumannii) | MIC (Enterobacter cloacae) | MIC (Staphylococcus aureus [3]) | MIC (Klebsiella pneumoniae [4]) | MIC (Staphylococcus aureus [5]) | MIC (Enterococcus faecalis [6]) | MIC (Streptococcus pneumoniae [7]) | MIC (Staphylococcus aureus [8]) | MIC (Enterococcus faecalis [9]) | MIC (Streptococcus pneumoniae [10]) | MIC (Pseudomonas aeruginosa) | MIC (Escherichia coli [11])
1 | CN(C)[C@@H]1C(O)=C(C(N)=O)C(=O)[C@@]2(O)C(O)=C3C(=O)c4c(cc5ccc(CN6CCCCC6)cc5c4O)C[C@H]3C[C@@H]12 | 8 µg/mL (≈ 14.2 µM) | 2 µg/mL (≈ 3.56 µM) | 1 µg/mL (≈ 1.78 µM) | 8 µg/mL (≈ 14.2 µM) | 2 µg/mL (≈ 3.56 µM) | 8 µg/mL (≈ 14.2 µM) | 0.5 µg/mL (≈ 0.89 µM) | 2 µg/mL (≈ 3.56 µM) | 0.25 µg/mL (≈ 0.445 µM) | 0.5 µg/mL (≈ 0.89 µM) | 0.5 µg/mL (≈ 0.89 µM) | 0.125 µg/mL (≈ 0.223 µM) | > 32 µg/mL | –
2 | CCCNCc1ccc2c(OC)c3c(c(O)c2c1)C(=O)C1=C(O)[C@]2(O)C(=O)C(C(N)=O)=C(O)[C@@H](N(C)C)[C@@H]2C[C@@H]1C3 | 1 µg/mL (≈ 1.77 µM) | 1 µg/mL (≈ 1.77 µM) | 1 µg/mL (≈ 1.77 µM) | 1 µg/mL (≈ 1.77 µM) | 2 µg/mL (≈ 3.54 µM) | – | 0.0625 µg/mL (≈ 0.11 µM) | 2 µg/mL (≈ 3.54 µM) | 0.125 µg/mL (≈ 0.221 µM) | 0.25 µg/mL (≈ 0.442 µM) | 0.125 µg/mL (≈ 0.221 µM) | 0.0156 µg/mL (≈ 0.0276 µM) | 16 µg/mL (≈ 28.3 µM) | 8 µg/mL (≈ 14.1 µM)
3 | CN(C)Cc1ccc2c(N(C)C)c3c(c(O)c2c1)C(=O)C1=C(O)[C@]2(O)C(=O)C(C(N)=O)=C(O)[C@@H](N(C)C)[C@@H]2C[C@@H]1C3 | 8 µg/mL (≈ 14.2 µM) | 2 µg/mL (≈ 3.54 µM) | 16 µg/mL (≈ 28.3 µM) | 32 µg/mL (≈ 56.7 µM) | 2 µg/mL (≈ 3.54 µM) | – | 0.25 µg/mL (≈ 0.443 µM) | 2 µg/mL (≈ 3.54 µM) | 0.25 µg/mL (≈ 0.443 µM) | 0.25 µg/mL (≈ 0.443 µM) | 0.25 µg/mL (≈ 0.443 µM) | < 0.0156 µg/mL | > 32 µg/mL | –
4 | CN(C)c1cccc2c(O)c3c(cc12)C[C@H]1C[C@H]2[C@H](N(C)C)C(O)=C(C(N)=O)C(=O)[C@@]2(O)C(O)=C1C3=O | > 32 µg/mL | – | 16 µg/mL (≈ 31.5 µM) | > 32 µg/mL | 2 µg/mL (≈ 3.94 µM) | > 32 µg/mL | 1 µg/mL (≈ 1.97 µM) | 2 µg/mL (≈ 3.94 µM) | 8 µg/mL (≈ 15.8 µM) | 1 µg/mL (≈ 1.97 µM) | 1 µg/mL (≈ 1.97 µM) | 4 µg/mL (≈ 7.88 µM) | > 32 µg/mL | > 32 µg/mL
5 | COc1cccc2c(O)c3c(cc12)C[C@H]1C[C@H]2[C@H](N(C)C)C(O)=C(C(N)=O)C(=O)[C@@]2(O)C(O)=C1C3=O | > 32 µg/mL | > 32 µg/mL | 32 µg/mL (≈ 64.7 µM) | > 32 µg/mL | 0.5 µg/mL (≈ 1.01 µM) | > 32 µg/mL | – | 1 µg/mL (≈ 2.02 µM) | 4 µg/mL (≈ 8.09 µM) | – | 0.5 µg/mL (≈ 1.01 µM) | 2 µg/mL (≈ 4.04 µM) | > 32 µg/mL | > 32 µg/mL
6 | CN(C)[C@@H]1C(O)=C(C(N)=O)C(=O)[C@@]2(O)C(O)=C3C(=O)c4c(c(Cl)c5ccc(CN6CCC6)cc5c4O)C[C@H]3C[C@@H]12 | 4 µg/mL (≈ 7.04 µM) | 2 µg/mL (≈ 3.52 µM) | 2 µg/mL (≈ 3.52 µM) | 8 µg/mL (≈ 14.1 µM) | 2 µg/mL (≈ 3.52 µM) | 8 µg/mL (≈ 14.1 µM) | 1 µg/mL (≈ 1.76 µM) | 2 µg/mL (≈ 3.52 µM) | 0.5 µg/mL (≈ 0.88 µM) | 1 µg/mL (≈ 1.76 µM) | 0.25 µg/mL (≈ 0.44 µM) | – | > 32 µg/mL | 16 µg/mL (≈ 28.2 µM)
7 | CN(C)c1c2c(c(O)c3cc(CN4CCC4)ccc13)C(=O)C1=C(O)[C@]3(O)C(=O)C(C(N)=O)=C(O)[C@@H](N(C)C)[C@@H]3C[C@@H]1C2 | 4 µg/mL (≈ 6.94 µM) | 2 µg/mL (≈ 3.47 µM) | 1 µg/mL (≈ 1.73 µM) | 8 µg/mL (≈ 13.9 µM) | 2 µg/mL (≈ 3.47 µM) | 16 µg/mL (≈ 27.7 µM) | 0.0625 µg/mL (≈ 0.108 µM) | 2 µg/mL (≈ 3.47 µM) | 0.125 µg/mL (≈ 0.217 µM) | 1 µg/mL (≈ 1.73 µM) | 0.125 µg/mL (≈ 0.217 µM) | < 0.0156 µg/mL | 32 µg/mL (≈ 55.5 µM) | –
8 | CN(C)[C@@H]1C(O)=C(C(N)=O)C(=O)[C@@]2(O)C(O)=C3C(=O)c4c(cc5ccc(-c6cccnc6)cc5c4O)C[C@H]3C[C@@H]12 | > 32 µg/mL | > 32 µg/mL | > 32 µg/mL | > 32 µg/mL | 1 µg/mL (≈ 1.85 µM) | > 32 µg/mL | – | 0.25 µg/mL (≈ 0.462 µM) | > 32 µg/mL | 1 µg/mL (≈ 1.85 µM) | 0.5 µg/mL (≈ 0.923 µM) | > 32 µg/mL | > 32 µg/mL | > 32 µg/mL
